Source: ChEMBL document CHEMBL1127027, “Synthesis and structure-activity relationships of naphthalene-substituted derivatives of the allylamine antimycotic terbinafine” (1993)
In brackets after ≈: the same amount, converted by molar mass.

Legend:
Aspergillus fumigatus = assay: Tested in vitro for minimum inhibitory concentration against Aspergillus fumigatus; format: functional
In short: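 Broth macrodilution in glass tubes with Sabouraud's dextrose broth (pH 6.5). Compounds were dissolved in DMSO and serially diluted in medium. Inoculum was filamentous fungus harvested by spatula from Kimmig agar cultures grown 21 days at 30 °C. Tubes were incubated 72 h at 30 °C. MIC was the lowest concentration with no macroscopically visible growth.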

Candida albicans [1] = assay: Tested in vitro for minimum inhibitory concentration against Candida albicans 124; format: functional
In short: (§1)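 Yeasts were tested by tube dilution in malt extract broth (pH 4.8), with DMSO-dissolved compounds serially diluted in the broth. Blastospores came from yeast nitrogen base cultures shaken at 37 °C for about 30 h. After 48 h at 30 °C, MIC was read as the lowest concentration without macroscopic growth.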

Candida parapsilosis = assay: Tested in vitro for minimum inhibitory concentration against Candida parapsilosis 39; format: functional; conditions: Lodderomyces parapsilosis; in short: as §1
Microsporum canis = assay: Tested in vitro for minimum inhibitory concentration against Microsporum canis; format: functional
In short: (§2)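 Glass-tube serial dilution in Sabouraud's dextrose broth (pH 6.5), with compounds dissolved in DMSO and diluted in medium. Mycelial inoculum was scraped from 21-day Kimmig agar cultures grown at 30 °C. Incubation was 7 days at 30 °C. MIC was the lowest concentration giving no macroscopically detectable growth.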

Sporothrix schenckii = assay: Tested in vitro for minimum inhibitory concentration against Sporothrix schenck ii; format: functional; in short: as §2
Trichophyton benhamiae = assay: Tested in vitro for minimum inhibitory concentration against Trichophyton mentagrophytes; format: functional, Arthroderma benhamiae; in short: as §2
Candida albicans [2] = assay: Tested in vitro for minimum inhibitory concentration against Candida albicans 9; format: functional; in short: as §1

SMILES	MIC (Aspergillus fumigatus) [µg/mL]	MIC (Candida albicans [1]) [µg/mL]	MIC (Candida parapsilosis) [µg/mL]	MIC (Microsporum canis) [µg/mL]	MIC (Sporothrix schenckii) [µg/mL]	MIC (Trichophyton benhamiae) [µg/mL]	MIC (Candida albicans [2]) [µg/mL]
CN(C/C=C/C#CC(C)(C)C)Cc1cccc2c(C#N)cccc12	> 200	> 200	3.13 (≈ 9.89 µM)	0.4 (≈ 1.26 µM)	6.25 (≈ 19.8 µM)	0.2 (≈ 0.632 µM)	> 200
CN(C/C=C/C#CC(C)(C)C)Cc1cccc2ccccc12 [TERBINAFINE]	0.8 (≈ 2.75 µM)	25 (≈ 85.8 µM)	0.8 (≈ 2.75 µM)	0.006 (≈ 0.0206 µM)	0.4 (≈ 1.37 µM)	0.003 (≈ 0.0103 µM)	6.25 (≈ 21.4 µM)
CN(C/C=C/C#CC(C)(C)C)Cc1ccc(F)c2ccccc12	3.13 (≈ 10.1 µM)	25 (≈ 80.8 µM)	0.8 (≈ 2.59 µM)	0.01 (≈ 0.0323 µM)	0.4 (≈ 1.29 µM)	0.01 (≈ 0.0323 µM)	12.5 (≈ 40.4 µM)
Cc1cc(CN(C)C/C=C/C#CC(C)(C)C)c2ccccc2c1	3.13 (≈ 10.2 µM)	50 (≈ 164 µM)	1.56 (≈ 5.11 µM)	0.02 (≈ 0.0655 µM)	0.2 (≈ 0.655 µM)	0.01 (≈ 0.0327 µM)	50 (≈ 164 µM)
CN(C/C=C/C#CC(C)(C)C)Cc1cccc2c(Cl)csc12	0.1 (≈ 0.301 µM)	0.8 (≈ 2.41 µM)	0.1 (≈ 0.301 µM)	0.003 (≈ 0.00904 µM)	0.2 (≈ 0.603 µM)	0.0015 (≈ 0.00452 µM)	0.4 (≈ 1.21 µM)
CN(C/C=C/C#CC(C)(C)C)Cc1cccc2cc(F)ccc12	6.25 (≈ 20.2 µM)	25 (≈ 80.8 µM)	1.56 (≈ 5.04 µM)	0.006 (≈ 0.0194 µM)	0.8 (≈ 2.59 µM)	0.006 (≈ 0.0194 µM)	6.25 (≈ 20.2 µM)
CN(C/C=C/C#CC(C)(C)C)Cc1ccc(C#N)c2ccccc12	> 200	> 200	12.5 (≈ 39.5 µM)	0.1 (≈ 0.316 µM)	> 200	0.2 (≈ 0.632 µM)	> 200
CN(C/C=C/C#CC(C)(C)C)Cc1cc(C#N)cc2ccccc12	> 200	> 200	0.4 (≈ 1.26 µM)	0.05 (≈ 0.158 µM)	> 200	0.05 (≈ 0.158 µM)	> 200
Cc1ccc(CN(C)C/C=C/C#CC(C)(C)C)c2ccccc12	> 200	50 (≈ 164 µM)	3.13 (≈ 10.2 µM)	0.05 (≈ 0.164 µM)	0.8 (≈ 2.62 µM)	0.02 (≈ 0.0655 µM)	25 (≈ 81.8 µM)
Cc1ccc2c(CN(C)C/C=C/C#CC(C)(C)C)cccc2c1	> 200	25 (≈ 81.8 µM)	0.8 (≈ 2.62 µM)	0.05 (≈ 0.164 µM)	0.4 (≈ 1.31 µM)	0.01 (≈ 0.0327 µM)	12.5 (≈ 40.9 µM)

More lines, now with the values ahead:

MIC (Aspergillus fumigatus) [µg/mL]	MIC (Candida albicans [1]) [µg/mL]	MIC (Candida parapsilosis) [µg/mL]	MIC (Microsporum canis) [µg/mL]	MIC (Sporothrix schenckii) [µg/mL]	MIC (Trichophyton benhamiae) [µg/mL]	MIC (Candida albicans [2]) [µg/mL]	SMILES
1.56 (≈ 4.79 µM)	12.5 (≈ 38.4 µM)	0.4 (≈ 1.23 µM)	0.02 (≈ 0.0614 µM)	0.4 (≈ 1.23 µM)	0.02 (≈ 0.0614 µM)	3.13 (≈ 9.6 µM)	CN(C/C=C/C#CC(C)(C)C)Cc1cccc2ccc(Cl)cc12
1.56 (≈ 5.11 µM)	50 (≈ 164 µM)	0.8 (≈ 2.62 µM)	0.05 (≈ 0.164 µM)	0.4 (≈ 1.31 µM)	0.01 (≈ 0.0327 µM)	25 (≈ 81.8 µM)	Cc1ccc2cccc(CN(C)C/C=C/C#CC(C)(C)C)c2c1
0.1 (≈ 0.305 µM)	1.56 (≈ 4.76 µM)	0.1 (≈ 0.305 µM)	0.003 (≈ 0.00916 µM)	0.1 (≈ 0.305 µM)	0.003 (≈ 0.00916 µM)	0.8 (≈ 2.44 µM)	CN(C/C=C/C#CC(C)(C)C)Cc1cccc2c(F)cc(F)cc12
0.1 (≈ 0.307 µM)	1.56 (≈ 4.79 µM)	0.2 (≈ 0.614 µM)	0.006 (≈ 0.0184 µM)	0.4 (≈ 1.23 µM)	0.003 (≈ 0.00921 µM)	0.8 (≈ 2.45 µM)	CN(C/C=C/C#CC(C)(C)C)Cc1cccc2c(Cl)cccc12
0.1 (≈ 0.323 µM)	3.13 (≈ 10.1 µM)	0.2 (≈ 0.646 µM)	0.006 (≈ 0.0194 µM)	0.2 (≈ 0.646 µM)	0.006 (≈ 0.0194 µM)	1.56 (≈ 5.04 µM)	CN(C/C=C/C#CC(C)(C)C)Cc1cccc2c(F)cccc12
0.8 (≈ 2.62 µM)	12.5 (≈ 40.9 µM)	1.56 (≈ 5.11 µM)	0.02 (≈ 0.0655 µM)	0.4 (≈ 1.31 µM)	0.006 (≈ 0.0196 µM)	6.25 (≈ 20.5 µM)	Cc1cccc2c(CN(C)C/C=C/C#CC(C)(C)C)cccc12
1.56 (≈ 4.21 µM)	3.13 (≈ 8.45 µM)	0.8 (≈ 2.16 µM)	0.01 (≈ 0.027 µM)	0.1 (≈ 0.27 µM)	0.006 (≈ 0.0162 µM)	1.56 (≈ 4.21 µM)	CN(C/C=C/C#CC(C)(C)C)Cc1cccc2c(Br)cccc12
0.8 (≈ 2.59 µM)	6.25 (≈ 20.2 µM)	0.2 (≈ 0.646 µM)	0.006 (≈ 0.0194 µM)	0.2 (≈ 0.646 µM)	0.006 (≈ 0.0194 µM)	0.8 (≈ 2.59 µM)	CN(C/C=C/C#CC(C)(C)C)Cc1cc(F)cc2ccccc12
0.4 (≈ 1.29 µM)	12.5 (≈ 40.4 µM)	0.4 (≈ 1.29 µM)	0.006 (≈ 0.0194 µM)	0.4 (≈ 1.29 µM)	0.006 (≈ 0.0194 µM)	3.13 (≈ 10.1 µM)	CN(C/C=C/C#CC(C)(C)C)Cc1cccc2ccc(F)cc12
